A selection: hits, their analogues and other compounds. The true share with any hit is near 1.3%.
procasp3 activ: procaspase-3 (human) activation. P42574. activation, % at 8.5 µM. AID 463141. 330,000 compounds, 0.11% hits. recombinant procaspase-3 D3A, Ac-DEVD-pNA absorbance 405 nm;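 active means activation above the mean of all tested compounds plus 3 SD, cut at about 21% in these data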
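Technique: 405 nm absorbance of p-nitroaniline, reads at 0 and 120 min; Test system: Procaspase-3 D3A mutant; Incubation: 1 h enzyme-compound preincubation, then 2 h substrate reaction, 25 °C; Repeats: singlicate, each compound tested once; Benchmarks: low control DMSO wells, high control DMSO plus 5 µM PC-3 D3A.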
procasp7 counter: counter-screen: procaspase-7 (human) activation | recombinant procaspase-7, Ac-DEVD-pNA absorbance 405 nm; D23A/D198A/D206A triple mutant, cannot self-cleave; scale: DMSO 0, 5 µM enzyme 100 | activation, % at 8.5 µM | 330,000 compounds, 0.093% hits | AID 463210;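 active means percent activation above the screen-wide mean plus 3 SD, cut at about 25% in these data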
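System: Procaspase-7 triple mutant (PC-7 D3A); measure: % activation from two-timepoint absorbance difference, scaled to controls; times: 1 h compound preincubation, 2 h substrate cleavage, 25 °C; also added: Ac-DEVD-pNA substrate, 400 µM as added; measured by: Epi-absorbance of released pNA at 405 nm, two timepoints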
CHT block: inhibits the human high affinity choline transporter; CHT-expressing cells, membrane potential dye, choline response; stronger effect = lower value; B-score at 10 µM; 310,000 compounds, 0.86% hits;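 active means B-score over 3 SD under the library average, and starting fluorescence ratio not unusually high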;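 further: choline stimulus applied at its EC90 after an EC20 pre-addition; B-score computed on integrated fluorescence ratio after choline addition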
Target sequence (Q9GZV3 whole entry, looked up): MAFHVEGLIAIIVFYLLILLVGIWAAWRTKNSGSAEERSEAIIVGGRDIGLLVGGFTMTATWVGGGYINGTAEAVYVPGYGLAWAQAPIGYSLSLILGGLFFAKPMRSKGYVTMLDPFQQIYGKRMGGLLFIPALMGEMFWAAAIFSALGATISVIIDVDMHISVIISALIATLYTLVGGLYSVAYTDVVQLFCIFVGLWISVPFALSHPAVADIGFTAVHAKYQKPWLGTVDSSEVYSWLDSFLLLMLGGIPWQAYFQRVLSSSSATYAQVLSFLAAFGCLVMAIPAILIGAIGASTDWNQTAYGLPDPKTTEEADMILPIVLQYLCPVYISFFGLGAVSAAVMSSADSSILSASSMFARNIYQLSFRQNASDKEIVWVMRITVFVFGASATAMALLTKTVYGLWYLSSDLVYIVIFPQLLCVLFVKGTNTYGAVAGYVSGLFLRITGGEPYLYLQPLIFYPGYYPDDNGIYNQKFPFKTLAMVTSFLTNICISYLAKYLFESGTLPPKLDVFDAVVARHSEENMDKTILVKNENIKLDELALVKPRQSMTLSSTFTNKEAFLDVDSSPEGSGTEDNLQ
CHT PAM: allosterically activates the human high affinity choline transporter | Q9GZV3 | CHT-expressing cells, membrane potential dye, choline EC20; stronger effect = higher value; LV-AA mutant CHT in HEK293 cells | B-score at 10 µM | 310,000 compounds, 0.49% hits | AID 488977;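 active means initial fluorescence not abnormally high and integrated response B-score, plate-corrected, over 3 SD above library mean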
CHT inh conf: confirmation of human choline transporter CHT inhibitors; shares compounds with CHT block; CHT-expressing cells, choline membrane potential dye; LV-to-AA substituted CHT, HEK293 cells; CHT activity remaining % of control (stronger effect = lower value), % at 10 µM; 2,400 compounds, 70% hits;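 active means choline transporter activity left, mean of duplicates at 10 µM, below buffer-only control mean minus 3 SD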;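 further: depolarization triggered by choline at its EC90 following an EC20 pre-addition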
HEK293 MPD ctr: activity in parental HEK293 cells lacking CHT | shares compounds with CHT block | membrane potential dye, choline response; active = decrease or increase beyond buffer ±3SD | membrane potential ratio readout (active if shifted either direction beyond buffer ±3SD; no single direction) at 10 µM | 2,400 compounds, 4% hits | AID 493222;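 further: parental cells lack the transporter so any hit is non-specific; ratio is peak minus trough fluorescence over baseline after EC90 choline challenge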
A number is an active result; 0 = inactive; - = no result given.

SMILES	procasp3 activ	procasp7 counter	CHT block	CHT PAM	CHT inh conf	HEK293 MPD ctr
O=C(Nc1c(C(=O)N2CCC(N3CCCCC3)CC2)oc2ccccc12)c1ccc(F)cc1	0	0	-13	0	0.9%	0
O=C(Nc1ccc(S(=O)(=O)Nc2ccccn2)cc1)c1ccc(Cl)cc1Cl	0	0	-12.2	0	-0.5%	0
CN1CCN(c2oc(Cc3cccc4ccccc34)nc2C#N)CC1	0	0	-6.99	0	62.3%	0
CCCNC(=O)C(Cc1ccccc1C)NC(=O)c1ccc(C(F)(F)F)cc1 (stereo not given)	0	0	-	-	-	-
CNC(=S)N/N=C/c1ccccc1Cl	0	0	0	0	-	-
CC(C)(C)NC(=O)NC(=O)CN1CCN(c2cccc(Cl)c2)CC1	0	0	-6.9	0	47%	0
CCC(NC(=O)CCc1nnc(-c2cc(C)on2)o1)C12CC3CC(CC(C3)C1)C2 (stereo not given)	0	0	-7.9	0	44%	0
CC(=O)N1c2ccc(S(=O)(=O)NCC3CCC(C(=O)N4CCC(C)CC4)CC3)cc2CC1C (stereo not given)	0	0	0	0	-	-
CCN(CC)c1ccc(/C=N/NC(=O)c2ccco2)c(O)c1	0	0	-5.2	0	0	0
O=C(NNc1nc(-c2ccccc2)cs1)c1ccccc1	0	0	-7.79	0	61.8%	0
CCC(CC)c1nnc(NC(=O)c2c(C)nn(Cc3ccccc3Cl)c2C)s1	0	0	-5.1	0	0	0
COc1ccc(Cl)cc1C(=O)NNC(=O)COC(=O)CCN=C1NS(=O)(=O)c2ccccc21	0	0	0	0	-	-
CCN(CC(=O)NCc1ccc(Cl)cc1)C(=O)c1cc(S(=O)(=O)N2CCOCC2)ccc1C	0	0	-	-	-	-
CN1CCN(C(=S)c2ccc(-c3cc(Cl)ccc3Cl)o2)CC1	0	0	-9.7	0	0	0
Cc1ccc(C2=NC(C(F)(F)F)(C(F)(F)F)c3c(n(-c4ccc(F)cc4)c(=O)[nH]c3=O)N2)cc1	0	0	0	0	-	-
CC1CCC(NC(=O)c2ccc(NC(=O)CC3SC(N4CCCC4)=NC3=O)cc2)CC1 (stereo not given)	0	0	-10.9	0	11.2%	0
CC(=O)Oc1ccc(C(=O)Nc2ccc(S(=O)(=O)NCC3CCCO3)cc2)cc1 (stereo not given)	0	0	-5.1	0	70%	0
CCN(CC)CCNC(=O)c1cc2c(=O)n(C)c3ccccc3c2n1C	0	0	0	0	-	-
OCCCCCNc1ncnc2ccccc12	0	0	0	0	-	-
CC1(c2ccccc2Br)NC(=O)N(CC(=O)N2CCc3ccccc3C2)C1=O (stereo not given)	0	0	-	-	-	-
COc1cc(OC)cc(C(=O)N[C@H](C(=O)OCC(=O)c2ccc3c(c2)NC(=O)CO3)C(C)C)c1	0	0	0	0	-	-
O=C(NNS(=O)(=O)c1ccc([N+](=O)[O-])cc1)c1ccc2ccccc2c1O	-	-	-5	0	42%	0
COc1ccc(/C=C(\NC(=O)c2ccc(C)cc2)C(=O)NCCCn2ccnc2)cc1	0	0	0	0	-	-
CC(=O)c1ccc(NC(=O)CCCN2C(=O)C(c3ccccc3)Oc3cccnc32)cc1 (stereo not given)	0	0	0	0	-	-
CC1CCN(C(=O)C2CCCN(S(=O)(=O)c3ccc4c(c3)CC(C)N4C(=O)C3CC3)C2)CC1 (stereo not given)	0	0	0	0	-	-
SMILES	procasp3 activ	procasp7 counter	CHT block	CHT PAM	CHT inh conf	HEK293 MPD ctr
CCNS(=O)(=O)c1ccc(CCC(=O)NCc2ccccn2)cc1	0	0	0	0	-	-
COC(=O)c1ccc(O)c(Sc2cc(C(=O)OC)ccc2O)c1	0	0	-5.25	0	0	0
COc1ccc(N(C(C)=O)c2nc3ccccc3[nH]2)cc1	0	0	0	0	-	-
CCc1ccccc1-n1nnc(-c2ccccc2)n1	0	0	-5.4	0	0	0
Cc1ccc2c(c1)N(CCCC(=O)NCC1COc3ccccc3O1)C(=O)CO2 (stereo not given)	0	0	-8.9	0	21%	0
Cc1ccc(NC(=S)N2CCC(NC(=O)c3ccco3)CC2)cc1C	0	0	0	0	-	-
COC(=O)c1cc(OCC(=O)Nc2ccc3c(c2)CCC3)cc(C(=O)OC)c1	0	0	-	-	-	-
Fc1ccc(-c2csc3[n+]2CCS3)cc1	0	0	0	0	-	-
CCOCCCN(C)C1CCN(C(=O)c2oc3ccccc3c2NC(=O)c2ccc(F)cc2)CC1	0	0	-9	0	21%	0
CCOC(=O)CN1C(=O)S/C(=C/c2ccc(N3CCCCC3)o2)C1=O	0	0	0	0	-	-
COc1ccc(N2CCN(CC(=O)Nc3c(C)cc(C)cc3C)CC2)cc1	0	0	-6.1	0	53%	0
CCCOc1ccc(Br)cc1CSC(=N)N	0	0	-6.1	0	33%	0
FC(F)(F)c1cccc(-c2nc(-c3ccncc3)no2)c1	-	-	0	0	-	-
CC[C@H](C)[C@H](NC(=O)c1ccc(Cl)cc1)C(=O)OCC(=O)c1ccc2c(c1)NC(=O)CO2	0	0	-5.7	0	32%	0
N#Cc1ccc(C2=NC(C(F)(F)F)(C(F)(F)F)c3c(n(Cc4ccco4)c(=O)[nH]c3=O)N2)cc1	0	0	-11	0	57%	0
CCN(CC(=O)Nc1ccc2c(c1)CCC2)Cc1nc2ccccc2c(=O)[nH]1	0	0	-5.1	0	0	0
O=c1c2ccccc2nc(-c2ccccc2)n1Cc1ccco1	0	0	-6.04	0	69.8%	0
Cc1ccc(-n2cc(CN3CCNC(=O)CC3)c(-c3cccc(C)c3)n2)cc1	0	0	0	0	-	-
COc1cc(C(CCN2CCCC2)c2c(OC)cc(OC)c3c(C)cc(=O)oc23)cc(OC)c1OC (stereo not given)	0	0	0	0	-	-
CCOc1ccc(NS(=O)(=O)c2cnc(Cl)c(Cl)c2)cc1	0	0	0	0	-	-
c1ccc(CCc2nc(-c3ccccc3)no2)cc1	0	0	0	0	-	-
CC(=C\c1ccccc1)/C=C1/SC(=S)N(CCC(=O)O)C1=O	0	0	0	0	-	-
COc1ccc(CCNC(=O)C2CC(=O)N(C3CCCCC3)C2)cc1OC (stereo not given)	0	0	0	0	-	-
COC(=O)c1ccc(COC(=O)C(CCS(C)(=O)=O)N2C(=O)c3ccccc3C2=O)cc1 (stereo not given)	0	0	-6.3	0	0	0
N#CCCN1CCN(C(=S)c2ccc(-c3cc(Cl)ccc3Cl)o2)CC1	0	0	0	0	-	-
CCCCCc1cc(=O)oc2c(C(CCN3CCCC3)c3ccc(N(C)C)cc3)c(OC)cc(OC)c12 (stereo not given)	0	0	-6.3	0	0	0
O=S(=O)(Nc1nc2ccccc2nc1NCc1ccco1)c1ccc(F)cc1	0	0	-6.2	0	0	0
